Here are results for 16 compounds from publication PMC3171605 (Bioorganic & medicinal chemistry letters, 2011).

Data set [1] has as its target T1, CB1 (Homo sapiens, UniProt P21554). In kind it is cell-based.
The target in data set [2] is T1, CB1. As to the kind of experiment: Radioligand displacement of [3H]1. In kind it is binding. (In general: Displacement assays read how much labelled ligand stays bound in the presence of the test substance.)
Data set [3] concerns MDCK-mdr1 cells. The data set is described as follows: MDCK-mdr1 transport assay. In kind it is in vitro ADME, Canine. To be noted: 3.16 µM apical, 1 hr at 37°C. The procedure, abridged:
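MDCK-mdr1 cells grown on permeable filter inserts for 4 days to confluence. Test compound applied apically at 3.16 µM, incubated 1 hr at 37°C, alongside two reference CB1 antagonists as controls. Apical and basolateral samples dried under nitrogen and quantified by LC-MS/MS (MRM) using a 0.1% formic acid water/methanol gradient at 0.5 mL/min. Read-out is the percentage transported across the monolayer.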

Molecules are shown by their SMILES.

T1 sequence (P21554 whole entry, species assumed): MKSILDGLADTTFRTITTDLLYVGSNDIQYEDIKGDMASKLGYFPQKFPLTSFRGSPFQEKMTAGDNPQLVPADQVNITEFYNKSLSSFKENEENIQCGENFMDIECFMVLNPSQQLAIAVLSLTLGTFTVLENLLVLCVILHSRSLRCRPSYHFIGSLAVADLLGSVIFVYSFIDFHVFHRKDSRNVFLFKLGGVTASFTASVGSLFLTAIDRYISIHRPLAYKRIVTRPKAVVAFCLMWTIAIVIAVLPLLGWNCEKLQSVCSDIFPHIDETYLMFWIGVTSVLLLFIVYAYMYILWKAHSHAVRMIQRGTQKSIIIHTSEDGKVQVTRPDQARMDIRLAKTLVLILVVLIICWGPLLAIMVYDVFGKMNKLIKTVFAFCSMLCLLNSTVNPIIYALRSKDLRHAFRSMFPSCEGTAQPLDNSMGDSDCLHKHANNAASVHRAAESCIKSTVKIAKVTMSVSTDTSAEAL

With `Cc1c(C(=O)Nc2ccncc2)nn(-c2ccc(Cl)cc2Cl)c1-c1ccc(Cl)cc1` [Compound 5], in data set [1], the Kb is 117 nM.
`Cc1c(C(=O)Nc2cc[n+](C)cc2)nn(-c2ccc(Cl)cc2Cl)c1-c1ccc(Cl)cc1` [Compound 6] returned a Kb in data set [1] greater than 10000 nM.
Compound `Cc1c(C(=O)Nc2cc[n+]([O-])cc2)nn(-c2ccc(Cl)cc2Cl)c1-c1ccc(Cl)cc1` [Compound 7] registered a Kb in data set [1] of 1390 nM.
In turn, `Cc1ccc(NC(=O)c2nn(-c3ccc(Cl)cc3Cl)c(-c3ccc(Cl)cc3)c2C)cn1` [Compound 8] displayed a Kb in data set [1] of 384 nM.
On to `Cc1c(C(=O)Nc2ccc(C)[n+](C)c2)nn(-c2ccc(Cl)cc2Cl)c1-c1ccc(Cl)cc1` [Compound 9], for which the Kb in data set [1] was determined as 8410 nM.
Compound `Cc1c(C(=O)Nc2ccc(C)[n+]([O-])c2)nn(-c2ccc(Cl)cc2Cl)c1-c1ccc(Cl)cc1` [Compound 10] returned a Kb in data set [1] of 1200 nM.
For `Cc1ccc(NC(=O)c2nn(-c3ccc(Cl)cc3Cl)c(-c3ccc(Cl)cc3)c2C)nc1` [Compound 11], in data set [1], the Kb came out at 980 nM.
`Cc1ccc(NC(=O)c2nn(-c3ccc(Cl)cc3Cl)c(-c3ccc(Cl)cc3)c2C)[n+](C)c1` [Compound 12]: the Kb in data set [1] worked out at 8590 nM.
The same measure, in the same setting: the value for `Cc1ccc(NC(=O)c2nn(-c3ccc(Cl)cc3Cl)c(-c3ccc(Cl)cc3)c2C)[n+]([O-])c1` [Compound 13] was 4580 nM; that for `Cc1c(C(=O)N[C@H]2CC[C@H](NS(N)(=O)=O)CC2)nn(-c2ccc(Cl)cc2Cl)c1-c1ccc(Cl)cc1` [Compound 18] was 9430 nM; that for `Cc1c(C(=O)NCC2CCC(CN)CC2)nn(-c2ccc(Cl)cc2Cl)c1-c1ccc(Cl)cc1` (stereo not shown) [Compound 19] was 3760 nM.
`Cc1c(C(=O)NCC2CCC(CNS(C)(=O)=O)CC2)nn(-c2ccc(Cl)cc2Cl)c1-c1ccc(Cl)cc1` (stereo not shown) [Compound 20] came in with a Ki in data set [2] of roughly 10 nM.
For the compound `Cc1c(C(=O)NC[C@H]2CC[C@@H](CNS(C)(=O)=O)CC2)nn(-c2ccc(Cl)cc2Cl)c1-c1ccc(Cl)cc1` [Compound 22], the “transport from apical to basal side of the membrane” value (“transport from apical to basal side” for short) in data set [3] was “less than 1%”.
On to `Cc1c(C(=O)NC[C@H]2CC[C@@H](CNS(N)(=O)=O)CC2)nn(-c2ccc(Cl)cc2Cl)c1-c1ccc(Cl)cc1` [Compound 23], for which the “transport from apical to basal side” value in data set [3] is given as “less than 1%”.
Turning to `CCNC1(C(N)=O)CCN(c2ncnc3c2nc(-c2ccccc2Cl)n3-c2ccc(Cl)cc2)CC1` [otenabant, reference compound], in data set [3], the “transport from apical to basal side” value is given as ~ 90%.
As to `Cc1c(C(=O)NN2CCCCC2)nn(-c2ccc(Cl)cc2Cl)c1-c1ccc(Cl)cc1` [rimonabant, reference compound], the “transport from apical to basal side” value in data set [3] is listed as ~ 15%.

For orientation: Ki means the equilibrium dissociation constant of an inhibitor or competing ligand from its target. High values mean a looser hold on the target, low ones a stronger hold on the target.
